Measurements of several laboratories.
Lines come from different studies, so protocols differ.
Target: Tyrosine-protein kinase receptor TYRO3 (TYRO3, Homo sapiens, UniProt Q06418)
One construct used (Q06418 41-890): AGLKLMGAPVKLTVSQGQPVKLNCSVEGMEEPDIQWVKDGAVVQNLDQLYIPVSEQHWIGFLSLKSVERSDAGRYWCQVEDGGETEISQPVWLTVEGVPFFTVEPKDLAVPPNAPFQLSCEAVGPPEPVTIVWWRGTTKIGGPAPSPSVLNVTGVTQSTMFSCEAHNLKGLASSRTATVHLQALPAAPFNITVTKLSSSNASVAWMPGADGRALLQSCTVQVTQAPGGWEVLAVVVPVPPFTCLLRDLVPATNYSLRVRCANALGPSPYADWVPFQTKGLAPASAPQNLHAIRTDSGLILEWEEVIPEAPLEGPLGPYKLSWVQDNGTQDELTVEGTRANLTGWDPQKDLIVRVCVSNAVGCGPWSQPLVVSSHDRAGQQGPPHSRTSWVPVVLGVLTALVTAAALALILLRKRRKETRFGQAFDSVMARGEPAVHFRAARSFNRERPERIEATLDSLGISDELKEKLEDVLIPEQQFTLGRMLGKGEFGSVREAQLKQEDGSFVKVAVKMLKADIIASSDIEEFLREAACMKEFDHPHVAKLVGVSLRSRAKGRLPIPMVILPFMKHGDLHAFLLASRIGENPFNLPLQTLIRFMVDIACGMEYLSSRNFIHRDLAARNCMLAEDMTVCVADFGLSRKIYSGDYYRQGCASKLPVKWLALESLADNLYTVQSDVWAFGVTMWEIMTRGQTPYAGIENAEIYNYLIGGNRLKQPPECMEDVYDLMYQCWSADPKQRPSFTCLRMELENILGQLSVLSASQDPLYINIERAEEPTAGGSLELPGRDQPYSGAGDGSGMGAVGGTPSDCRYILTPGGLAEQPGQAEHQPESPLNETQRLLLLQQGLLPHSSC

Cc1nn(C)cc1-c1nc2c(N3CCN(Cc4ccc(Cl)cc4)CC3)c(Cl)cnc2[nH]1 — remaining binding (binding; competition with immobilised ligand; 1 µM): 73%
C#Cc1n[nH]c2c(-c3cn([C@@H](C)c4ccccn4)c(=O)[nH]c3=O)cc(F)cc12 — inhibition (enzyme activity; inhibitor; 0.1 µM): 30.8%
CC(C)(C)c1cc(C=C(C#N)C#N)cc(Br)c1O — remaining activity (enzyme activity; inhibitor; 0.5 µM): 110%
N#CC1(c2ccccn2)CCN(Cc2cc(C(=O)O)c(=O)n3ccccc23)CC1 — remaining binding (cell-free assay; competition with immobilised ligand; 1 µM): 98%
COc1ncccc1-c1cnn2ccc(N3CCN(C(=O)OC(C)C)CC3)nc12 — remaining binding (binding; competition with immobilised ligand; 1 µM): 100%
Cn1cncc1[C@@](O)(COc1ccc(C#N)cc1-c1ccc(OC(F)(F)F)cc1)c1ccc(C#N)cc1 — remaining binding (cell-free assay; competition with immobilised ligand; 1 µM): 100%
Cn1cc(-c2cccc(N3CCc4c(sc5c4CC(C)(C)C5)C3=O)c2CO)cc(Nc2ccncn2)c1=O — inhibition (enzyme activity; inhibitor; 1 µM): 4%
C#Cc1n[nH]c2c(-c3cn([C@@H](C)c4ccccc4)c(=O)[nH]c3=O)cc(F)cc12 — inhibition (enzyme activity; inhibitor; 0.1 µM): 47.7%
O=c1[nH]c2ccccc2n1C1CCN(Cc2ccc(-c3[nH]c4cc5ncnc5cc4nc3-c3ccccc3)cc2)CC1 — remaining signal (cell-free assay; 0.5 µM): 103%
Cn1cc(-c2cc(F)cc(N3CCn4c(cc5c4CCCC5)C3=O)c2CO)cc(Nc2ccc(N3CCN(C4COC4)CC3)cn2)c1=O — inhibition (enzyme activity; inhibitor; 0.1 µM): 17%
